We go through two molecules from ChEMBL document CHEMBL1153988 (J Med Chem, 2009).

Each structure is given as a SMILES string.

Series [1] deals with Mus musculus. Put plainly: Neurotoxicity in CF1 albino mouse at 150 mg/kg, ip after 4 hrs. Format: toxicity, organism-based. Details: dose 150 mg/kg, route intraperitoneal. The conditions noted are these: in vivo. The gist of the method:
(§1)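 Male CF no. 1 albino mice (18-25 g) received a single ip dose as a suspension in 0.5% methylcellulose. The read-out was the number of animals showing neurotoxicity (minimal motor impairment) over the number tested.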

Series [2] relates to Mus musculus. As to the kind of experiment: Anticonvulsant activity in CF1 albino mouse assessed as protection against maximal electroshock-induced seizures at 50 mg/kg, ip after 4 hrs. The class given is functional, organism-based. Details: dose 50 mg/kg. A digest of the protocol:
(§2)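 Adult male CF no. 1 albino mice (18-25 g). Test compound suspended in 0.5% methylcellulose and given intraperitoneally at 0.01 mL/g body weight. Maximal electroshock challenge at the stated time. Read-out is the number of animals protected over the number tested; neurotoxicity is scored in parallel.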
Background: The maximal electroshock test induces tonic seizures with an electrical stimulus.

The subject of series [3] is Mus musculus. As to the kind of experiment: Anticonvulsant activity in CF1 albino mouse assessed as protection against maximal electroshock-induced seizures at 450 mg/kg, ip after 0.5 hrs. Format: functional, organism-based. The arrangement: dose 450 mg/kg. A digest of the protocol: as §2
In series [4] the test system is Mus musculus. As to the kind of experiment: Anticonvulsant activity in CF1 albino mouse assessed as protection against maximal electroshock-induced seizures at 150 mg/kg, ip after 0.5 hrs. The class given is functional, organism-based. The arrangement: dose 150 mg/kg. A digest of the protocol:
as §2

Series [5] relates to Mus musculus. As to the kind of experiment: Anticonvulsant activity in CF1 albino mouse assessed as protection against maximal electroshock-induced seizures at 50 mg/kg, ip after 0.5 hrs. The class given is functional, organism-based. The arrangement: dose 50 mg/kg. The gist of the method:
as §2

Series [6] has as its system Mus musculus. Put plainly: Neurotoxicity in CF1 albino mouse at 50 mg/kg, ip after 4 hrs. The class given is toxicity, organism-based. Details: dose 50 mg/kg, route intraperitoneal. The conditions noted are these: in vivo. A digest of the protocol: as §1
Series [7] has as its system Mus musculus. As to the kind of experiment: Anticonvulsant activity in CF1 albino mouse assessed as protection against scMet-induced seizures at 450 mg/kg, ip after 4 hrs. Format: functional, organism-based. Details: dose 450 mg/kg. A digest of the protocol: (§3)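 Adult male CF no. 1 albino mice (18-25 g) dosed intraperitoneally with compound suspended in 0.5% methylcellulose (0.01 mL/g). Convulsant challenge given subcutaneously as a 0.85% pentylenetetrazol solution in 0.9% saline. Read-out is animals protected over animals tested, with neurotoxicity scored in parallel.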

For series [8], the system named is Mus musculus. As to the kind of experiment: Anticonvulsant activity in CF1 albino mouse assessed as protection against maximal electroshock-induced seizures at 150 mg/kg, ip after 4 hrs. The class given is functional, organism-based. The arrangement: dose 150 mg/kg. The gist of the method: as §2
Series [9] deals with Mus musculus. As to the kind of experiment: Anticonvulsant activity in CF1 albino mouse assessed as protection against scMet-induced seizures at 150 mg/kg, ip after 0.5 hrs. The class given is functional, organism-based. Details: dose 150 mg/kg. A digest of the protocol: as §3
Series [10] concerns Mus musculus. Put plainly: Anticonvulsant activity in CF1 albino mouse assessed as protection against scMet-induced seizures at 450 mg/kg, ip after 0.5 hrs. The class given is functional, organism-based. The arrangement: dose 450 mg/kg. A digest of the protocol:
as §3

Series [11] relates to Mus musculus. Put plainly: Anticonvulsant activity in CF1 albino mouse assessed as protection against maximal electroshock-induced seizures at 450 mg/kg, ip after 4 hrs. Format: functional, organism-based. The arrangement: dose 450 mg/kg. The gist of the method:
as §2

Series [12] concerns Mus musculus. As to the kind of experiment: Anticonvulsant activity in CF1 albino mouse assessed as protection against scMet-induced seizures at 50 mg/kg, ip after 0.5 hrs. The class given is functional, organism-based. Details: dose 50 mg/kg. A digest of the protocol:
as §3

Series [13] relates to Mus musculus. Put plainly: Anticonvulsant activity in CF1 albino mouse assessed as protection against scMet-induced seizures at 150 mg/kg, ip after 4 hrs. The class given is functional, organism-based. Details: dose 150 mg/kg. A digest of the protocol:
as §3

The test system of series [14] is Mus musculus. As to the kind of experiment: Anticonvulsant activity in CF1 albino mouse assessed as protection against scMet-induced seizures at 50 mg/kg, ip after 4 hrs. Format: functional, organism-based. The arrangement: dose 50 mg/kg. A digest of the protocol: as §3
Series [15] deals with Mus musculus. Put plainly: Neurotoxicity in CF1 albino mouse at 450 mg/kg, ip after 0.5 hrs. The class given is toxicity, organism-based. Details: dose 450 mg/kg, route intraperitoneal. The following applies: in vivo. The gist of the method: as §1
In series [16] the test system is Mus musculus. As to the kind of experiment: Anticonvulsant activity in ip dosed CF1 albino mouse assessed as protection against 44 mA-current-induced seizure by 6Hz psychomotor seizure test. The class given is functional. The gist of the method: (§4)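 In the 6 Hz psychomotor seizure test, male CF no. 1 albino mice (18-25 g) received the compound ip in 0.5% methylcellulose. Stimulation was at 32 or 44 mA. Doses were varied to give 3-4 points between 0% and 100% protection, and ED50 with 95% confidence interval came from probit analysis.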

Series [17] relates to Mus musculus. Put plainly: Anticonvulsant activity in ip dosed CF1 albino mouse assessed as protection against 32 mA current-induced seizure by 6Hz psychomotor seizure test. The class given is functional. A digest of the protocol: as §4
For series [18], the species on record is Mus musculus. As to the kind of experiment: Protective index, ratio of TD50 for CF1 albino mouse to ED50 for 32 mA current-induced CF1 albino mouse seizure model. Format: functional. The gist of the method: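 Protective index is the mouse TD50 (minimal motor impairment) divided by the 6 Hz test ED50 at 32 or 44 mA. Male CF no. 1 mice were dosed ip in 0.5% methylcellulose, and values came from probit analysis.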

Series [19] deals with Mus musculus. As to the kind of experiment: Neurotoxicity in ip dosed CF1 albino mouse assessed as minimal motor impairment. The class given is toxicity, organism-based. The conditions noted are these: mouse, in vivo. The gist of the method: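 Mice: male CF no. 1 albino (18-25 g), ip dosing in 0.5% methylcellulose. Minimal motor impairment was scored, with doses varied to give four points between no impairment and all animals impaired.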

One may read the ED50 as the dose that gives a 50% effect, or the effect in half of the subjects.

As to `CC1(C)C(C)(C)C1(Br)C(N)=O`, the Activity result in the series on Mus musculus [1], in the series with Mus musculus [2], with Mus musculus [3], with Mus musculus [4], in the series with Mus musculus [5] and in the series with Mus musculus [6] was “Non-toxic” throughout. For the same molecule, the Activity result in the series on Mus musculus [7], with Mus musculus [8], in the series with Mus musculus [9], in the series on Mus musculus [10], in the series with Mus musculus [11] and with Mus musculus [12] was “Non-toxic” in each case. Moreover, the Activity result in the series with Mus musculus [13] is “Non-toxic”; with Mus musculus [14] it was “Non-toxic”; in the series with Mus musculus [15], “Toxic”.

In the case of `CC1(C)C(C(N)=O)C1(C)C`, the ED50 was more than 200 mg/kg in the series with Mus musculus [16], 72 mg/kg with Mus musculus [17] and 99 mg/kg with Mus musculus [19]. Further, in the series filed under Mus musculus [18], the PI is listed as 1.4.
